Data on one sequence can be found in ChEMBL document CHEMBL1151442, “Genetic and phenotypic identification of fusidic acid-resistant mutants with the small-colony-variant phenotype in Staphylococcus aureus” (2007).

Calls of active or inactive are those of the source. The rule behind the calls is not given here.

Type in all cases: functional
Assay [1] relates to Staphylococcus aureus. As to the kind of experiment: Ratio of MIC for kanamycin-resistant Staphylococcus aureus harboring mutations in FusA gene to MIC for wild type kanamycin-susceptible Staphylococcus aureus AH001.
Assay [2] concerns Staphylococcus aureus. The assay is described as follows: Ratio of MIC for kanamycin-resistant Staphylococcus aureus harboring mutations in FusE gene to MIC for wild type kanamycin-susceptible Staphylococcus aureus AH001.
Assay [3] has as its system Staphylococcus aureus. As to the kind of experiment: Antibacterial activity against fusidic acid-resistant Staphylococcus aureus AH207 harboring Thr385Asn mutation in fusA gene after 18 to 24 hrs by Etest strip assay. The method in brief:
(§1)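 Mutants of lab strain 8325-4 were selected on LA with FA 2 μg/ml for 48 h at 37°C and purified on selective medium. For the MIC, one colony was suspended in 0.9% NaCl to 0.5 McFarland and swabbed onto Mueller-Hinton agar. An Etest strip was applied and plates were incubated at 37°C for 18–24 h until the lawn was evident.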

The test system of assay [4] is Staphylococcus aureus. As to the kind of experiment: Antibacterial activity against fusidic acid-resistant Staphylococcus aureus AH194 harboring Pro404Leu mutation in fusA gene after 18 to 24 hrs by Etest strip assay. The method, boiled down:
as §1

Assay [5] relates to Staphylococcus aureus. As to the kind of experiment: Antibacterial activity against fusidic acid-resistant Staphylococcus aureus AH196 harboring Pro406Leu mutation in fusA gene after 18 to 24 hrs by Etest strip assay. The method, boiled down:
as §1

In assay [6] the test system is Staphylococcus aureus. The assay is described as follows: Antibacterial activity against fusidic acid-resistant Staphylococcus aureus AH198 harboring Gly452Ser mutation in fusA gene after 18 to 24 hrs by Etest strip assay. The method, boiled down: as §1
The test system of assay [7] is Staphylococcus aureus. The assay is described as follows: Antibacterial activity against fusidic acid-resistant Staphylococcus aureus AH201 harboring Gly452Cys mutation in fusA after 18 to 24 hrs by Etest strip assay. The method, boiled down: as §1
Assay [8] relates to Staphylococcus aureus. As to the kind of experiment: Antibacterial activity against fusidic acid-resistant Staphylococcus aureus AH197 harboring Leu456Phe mutation in fusA gene after 18 to 24 hrs by Etest strip assay. The method in brief: as §1
Assay [9] concerns Staphylococcus aureus. The assay is described as follows: Antibacterial activity against fusidic acid-resistant Staphylococcus aureus AH187 harboring His457Tyr mutation in fusA gene after 18 to 24 hrs by Etest strip assay. The method, boiled down:
as §1

Assay [10] has as its system Staphylococcus aureus. The assay is described as follows: Antibacterial activity against fusidic acid-resistant Staphylococcus aureus AH206 harboring Arg464Ser mutation in fusA gene after 18 to 24 hrs by Etest strip assay. The method, boiled down:
as §1

Assay [11] relates to Staphylococcus aureus. The assay is described as follows: Antibacterial activity against fusidic acid-resistant Staphylococcus aureus AH190 harboring Arg464His mutation in fusA gene after 18 to 24 hrs by Etest strip assay. The method in brief: as §1

For the sequence GENTAMICIN, the fold change (FC) in assay [1] and in [2] was 4 in each case. In addition, the result in assay [3], in assay [4], in assay [5], in assay [6], in assay [7] and in assay [8] was Active. Moreover, the outcome in [9], in assay [10] and in assay [11] was Active.
